Test results published in ChEMBL document CHEMBL1141029, “Allosteric inhibitors of Akt1 and Akt2: discovery of [1,2,4]triazolo[3,4-f][1,6]naphthyridines with potent and balanced activity” (Bioorg Med Chem Lett, 2009).
pIC50: −log10 of the molar value.

Assays:
[1] = Inhibition of PKC
[2] = target: T1, Serine/threonine-protein kinase Sgk1 (Homo sapiens, UniProt O00141); test: Inhibition of SGK
T1 sequence (O00141 whole entry): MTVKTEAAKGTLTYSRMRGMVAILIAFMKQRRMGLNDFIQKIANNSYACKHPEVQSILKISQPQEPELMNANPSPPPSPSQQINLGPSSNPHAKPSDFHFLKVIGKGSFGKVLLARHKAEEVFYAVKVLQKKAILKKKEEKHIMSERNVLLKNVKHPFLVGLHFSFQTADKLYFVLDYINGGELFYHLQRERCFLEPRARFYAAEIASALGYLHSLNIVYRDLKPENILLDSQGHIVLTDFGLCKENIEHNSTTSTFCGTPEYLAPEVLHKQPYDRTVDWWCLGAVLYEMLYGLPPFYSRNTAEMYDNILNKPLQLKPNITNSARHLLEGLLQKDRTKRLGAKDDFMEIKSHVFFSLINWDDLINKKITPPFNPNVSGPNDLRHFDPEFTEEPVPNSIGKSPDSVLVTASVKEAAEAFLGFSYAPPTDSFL

[3] = target: T2, RAC-alpha serine/threonine-protein kinase (Homo sapiens, UniProt P31749); test: Inhibition of human cloned Akt1 expressed in Drosophila S2 cells by HTRF assay; assay type: cell-based
[4] = target: T3, RAC-beta serine/threonine-protein kinase (Homo sapiens, UniProt P31751); test: Inhibition of human cloned Akt2 expressed in Drosophila S2 cells by HTRF assay; assay type: cell-based
[5] = Inhibition of PKA
[6] = target: T2, RAC-alpha serine/threonine-protein kinase; test: Inhibition of Akt1 by cell based assay
[7] = target: T3, RAC-beta serine/threonine-protein kinase; test: Inhibition of Akt2 by cell based assay
Mus musculus [8] = test: Inhibition of Akt1 phosphorylation in lung of nude mouse xenografted with C33a cells at 18 mg/mL administered through mini-pump after 20 hrs by IP kinase assay; assay type: functional
Summary of the method: (§1)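 Nude mice bearing C33a cervical carcinoma tumours, 3 per concentration. Hydrochloride salt in 25% hydroxypropyl-b-cyclodextrin given by mini-pump at 8 µL/hr for 20 hrs, pump solution 70 or 18 mg/mL. Blood drawn for PK at 3, 6, 8, 11 and 20 h, so steady-state blood level is known. Euthanized at 20 h. Akt1 and Akt2 phosphorylation activity measured in lung as % inhibition.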

Mus musculus [9] = test: Inhibition of Akt2 phosphorylation in lung of nude mouse xenografted with C33a cells at 70 mg/mL administered through mini-pump after 20 hrs by IP kinase assay; assay type: functional; summary of the method: as §1
[10] = Drug level in blood of nude mouse xenografted with […] at 70 mg/mL after 20 hrs; assay type: ADME, tissue-based; conditions: whole blood, read-out: Drug uptake; summary of the method: as §1
Mus musculus [11] = test: Inhibition of Akt2 phosphorylation in lung of nude mouse xenografted with C33a cells at 18 mg/mL administered through mini-pump after 20 hrs by IP kinase assay; assay type: functional; summary of the method: as §1
[12] = target: Voltage-gated inwardly rectifying potassium channel KCNH2 (Homo sapiens, UniProt Q12809); test: Inhibition of human ERG expressed in HEK cells by competitive radioligand binding assay; assay type: cell-based, HEK293
[13] = Drug level in blood of nude mouse xenografted with […] at 18 mg/mL after 20 hrs; assay type: ADME, tissue-based; conditions: whole blood, read-out: Drug uptake; summary of the method: as §1
[14] = Drug level in blood of nude mouse xenografted with […] at 10 mg/mL after 20 hrs; assay type: ADME, tissue-based; conditions: whole blood, read-out: Drug uptake
Mus musculus [15] = test: Inhibition of Akt2 phosphorylation in lung of nude mouse xenografted with C33a cells at 10 mg/mL administered through mini-pump after 20 hrs by IP kinase assay; assay type: functional
Mus musculus [16] = test: Inhibition of Akt1 phosphorylation in lung of nude mouse xenografted with C33a cells at 70 mg/mL administered through mini-pump after 20 hrs by IP kinase assay; assay type: functional; conditions: in the assay text read “10 mg/mL” for “70 mg/mL”

T2 sequence (P31749 whole entry): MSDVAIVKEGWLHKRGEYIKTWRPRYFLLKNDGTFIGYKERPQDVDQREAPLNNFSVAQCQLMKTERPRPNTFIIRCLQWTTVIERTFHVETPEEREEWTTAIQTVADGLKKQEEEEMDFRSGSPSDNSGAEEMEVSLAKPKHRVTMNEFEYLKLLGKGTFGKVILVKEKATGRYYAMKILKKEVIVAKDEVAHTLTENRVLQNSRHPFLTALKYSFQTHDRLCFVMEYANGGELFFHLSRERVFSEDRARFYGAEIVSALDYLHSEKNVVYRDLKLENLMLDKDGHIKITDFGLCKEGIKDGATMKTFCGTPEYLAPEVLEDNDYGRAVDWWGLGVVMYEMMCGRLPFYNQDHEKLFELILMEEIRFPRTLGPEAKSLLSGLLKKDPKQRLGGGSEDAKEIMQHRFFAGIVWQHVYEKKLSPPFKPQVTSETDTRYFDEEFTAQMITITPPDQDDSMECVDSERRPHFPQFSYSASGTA
T3 sequence (P31751 whole entry): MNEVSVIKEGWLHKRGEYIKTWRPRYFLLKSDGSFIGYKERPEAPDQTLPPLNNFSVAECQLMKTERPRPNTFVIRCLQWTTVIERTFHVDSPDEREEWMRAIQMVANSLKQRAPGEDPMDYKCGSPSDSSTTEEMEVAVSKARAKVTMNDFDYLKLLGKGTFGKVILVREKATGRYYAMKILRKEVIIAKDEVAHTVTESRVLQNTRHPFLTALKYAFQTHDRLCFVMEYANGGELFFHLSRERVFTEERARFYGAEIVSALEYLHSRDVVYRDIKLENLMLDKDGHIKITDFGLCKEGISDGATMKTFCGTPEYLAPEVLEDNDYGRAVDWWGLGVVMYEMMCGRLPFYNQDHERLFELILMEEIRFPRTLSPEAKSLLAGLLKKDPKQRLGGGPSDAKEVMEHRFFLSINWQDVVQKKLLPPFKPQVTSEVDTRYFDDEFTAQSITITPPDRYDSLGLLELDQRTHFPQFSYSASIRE
Sequence of Voltage-gated inwardly rectifying potassium channel KCNH2 (Q12809 whole entry): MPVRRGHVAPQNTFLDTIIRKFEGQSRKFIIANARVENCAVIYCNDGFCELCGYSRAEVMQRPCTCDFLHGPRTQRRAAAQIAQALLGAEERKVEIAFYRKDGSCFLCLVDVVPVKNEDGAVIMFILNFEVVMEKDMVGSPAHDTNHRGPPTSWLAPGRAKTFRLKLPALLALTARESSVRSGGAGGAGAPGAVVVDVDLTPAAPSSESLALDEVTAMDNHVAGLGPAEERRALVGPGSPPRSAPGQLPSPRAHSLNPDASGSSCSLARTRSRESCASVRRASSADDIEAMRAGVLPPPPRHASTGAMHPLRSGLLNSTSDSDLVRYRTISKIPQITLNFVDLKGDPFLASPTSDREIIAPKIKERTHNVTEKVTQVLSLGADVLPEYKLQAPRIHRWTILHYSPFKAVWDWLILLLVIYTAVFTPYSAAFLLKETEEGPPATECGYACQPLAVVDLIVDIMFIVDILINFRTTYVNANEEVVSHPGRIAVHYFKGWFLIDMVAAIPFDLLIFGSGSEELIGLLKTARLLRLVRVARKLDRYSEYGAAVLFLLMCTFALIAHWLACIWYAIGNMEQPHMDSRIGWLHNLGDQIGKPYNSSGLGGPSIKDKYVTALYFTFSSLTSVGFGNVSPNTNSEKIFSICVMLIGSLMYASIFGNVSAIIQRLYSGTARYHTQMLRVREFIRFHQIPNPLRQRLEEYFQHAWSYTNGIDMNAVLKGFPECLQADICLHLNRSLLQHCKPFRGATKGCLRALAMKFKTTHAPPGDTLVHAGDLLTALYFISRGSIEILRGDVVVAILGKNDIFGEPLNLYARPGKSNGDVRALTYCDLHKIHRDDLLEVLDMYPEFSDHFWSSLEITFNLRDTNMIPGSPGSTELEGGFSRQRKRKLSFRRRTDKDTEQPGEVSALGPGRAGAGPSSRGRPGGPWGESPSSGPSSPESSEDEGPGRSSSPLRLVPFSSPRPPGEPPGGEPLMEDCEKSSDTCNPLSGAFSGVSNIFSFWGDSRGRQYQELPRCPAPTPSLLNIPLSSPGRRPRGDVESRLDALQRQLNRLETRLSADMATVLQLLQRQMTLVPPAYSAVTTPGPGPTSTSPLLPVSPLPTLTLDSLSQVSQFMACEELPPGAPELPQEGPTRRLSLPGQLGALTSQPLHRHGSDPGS

Compound | pIC50 [1] | pIC50 [2] | pIC50 [3] | pIC50 [4] | pIC50 [5] | pIC50 [6] | pIC50 [7] | concentration at 20 h [10] | concentration at 20 h [13] | concentration at 20 h [14] | inhibition (INH) (Mus musculus [8]) | inhibition (INH) (Mus musculus [9]) | inhibition (INH) (Mus musculus [11]) | pIC50 [12] | inhibition (INH) (Mus musculus [15]) | inhibition (INH) (Mus musculus [16])
OCCNCc1nnc2c3cc(-c4ccccc4)c(-c4ccc(CN5CCC(c6n[nH]c(-c7ccccn7)n6)CC5)cc4)nc3ccn12 | < 4.30 | < 4.30 | 7.77 | 7.11 | < 4.30 | 7.38 | 6.60 |  |  |  |  |  |  |  |  | 
CN1CCN(Cc2nnc3c4cc(-c5ccccc5)c(-c5ccc(CN6CCC(c7n[nH]c(-c8ccccn8)n7)CC6)cc5)nc4ccn23)CC1 | < 4.30 | < 4.30 | 8.00 | 7.26 | < 4.30 | 7.20 | 6.42 |  |  |  |  |  |  |  |  | 
O=c1[nH]ccc2nc(-c3ccc(CN4CCC(c5n[nH]c(-c6ccccn6)n5)CC4)cc3)c(-c3ccccc3)cc12 |  |  |  |  |  |  |  |  |  | 3000 nM |  |  |  | 5.25 | 4% | 85%
Nc1nnc2c3cc(-c4ccccc4)c(-c4ccc(CN5CCC(n6cnc(-c7ccccn7)c6)CC5)cc4)nc3ccn12 |  |  | 8.48 | 8.55 |  | 7.74 | 7.13 |  |  |  |  |  |  |  |  | 

Continued, in another order:

pIC50 [1] | pIC50 [2] | pIC50 [3] | pIC50 [4] | pIC50 [5] | pIC50 [6] | pIC50 [7] | concentration at 20 h [10] | concentration at 20 h [13] | concentration at 20 h [14] | Compound | inhibition (INH) (Mus musculus [8]) | inhibition (INH) (Mus musculus [9]) | inhibition (INH) (Mus musculus [11]) | pIC50 [12] | inhibition (INH) (Mus musculus [15]) | inhibition (INH) (Mus musculus [16])
< 4.30 | < 4.30 | 8.34 | 7.84 | < 4.30 | 7.61 | 6.75 |  |  |  | Cc1nnc2c3cc(-c4ccccc4)c(-c4ccc(CN5CCC(c6n[nH]c(-c7ccccn7)n6)CC5)cc4)nc3ccn12 |  |  |  |  |  | 
< 4.30 | < 4.30 | 8.40 |  | < 4.30 | 8.30 | 7.39 | 1700 nM | 1800 nM |  | c1ccc(-c2cc3c(ccn4cnnc34)nc2-c2ccc(CN3CCC(c4n[nH]c(-c5ccccn5)n4)CC3)cc2)cc1 | 92% | 35% | 41% | < 5.00 |  | 
< 4.30 | < 4.30 | 8.55 | 8.03 | < 4.30 | 7.74 | 7.32 |  |  |  | Nc1nnc2c3cc(-c4ccccc4)c(-c4ccc(CN5CCC(c6n[nH]c(-c7ccccn7)n6)CC5)cc4)nc3ccn12 |  |  |  |  |  | 
< 4.30 | < 4.30 | 8.00 | 7.98 | < 4.30 | 7.77 | 6.97 |  |  |  | Sc1nnc2c3cc(-c4ccccc4)c(-c4ccc(CN5CCC(c6n[nH]c(-c7ccccn7)n6)CC5)cc4)nc3ccn12 |  |  |  |  |  | 
< 4.30 | < 4.30 | 8.59 | 8.17 | < 4.30 | 7.57 | 6.78 |  |  |  | Oc1nnc2c3cc(-c4ccccc4)c(-c4ccc(CN5CCC(c6n[nH]c(-c7ccccn7)n6)CC5)cc4)nc3ccn12 |  |  |  | 5.27 |  | 
< 4.30 | < 4.30 | 7.57 | 7.98 | < 4.30 | 6.95 | 6.32 |  |  |  | ClCc1nnc2c3cc(-c4ccccc4)c(-c4ccc(CN5CCC(c6n[nH]c(-c7ccccn7)n6)CC5)cc4)nc3ccn12 |  |  |  | 5.70 |  | 
< 4.30 | < 4.30 | 8.07 | 7.62 | < 4.30 | 6.58 | 5.92 |  |  |  | NC(=O)Nc1nnc2c3cc(-c4ccccc4)c(-c4ccc(CN5CCC(c6n[nH]c(-c7ccccn7)n6)CC5)cc4)nc3ccn12 |  |  |  |  |  | 
